Here are results for six compounds from ChEMBL document CHEMBL1155662, “New phloroglucinol derivatives from Hypericum papuanum” (2000).

SMILES strings stand for the structures. ≈ marks a conversion by molar mass, not a printed value.

Common to all, as to assay type: functional
Assay [1] has as its system Staphylococcus epidermidis. Put plainly: Antibacterial activity against Staphylococcus epidermidis ATCC 12228 after 20 hrs by MTT assay. The settings on record: ATCC 12228, 20 h. In a few lines: (§1)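 Twofold broth doubling-dilution in nutrient broth. Overnight 37 °C cultures diluted to about 10^5 cells/mL. Compounds from 1 mg/mL MeOH stocks were dried in the first wells, then redissolved in DMSO, broth and culture before serial dilution. Plates held 20 h at 37 °C in a moist atmosphere. 0.25% aqueous MTT was added and plates reincubated 4 h; violet turbid wells scored as living bacteria.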

A further assay deals with Micrococcus luteus. Put plainly: Antibacterial activity against Micrococcus luteus ATCC 9341 after 20 hrs by MTT assay. To be noted: ATCC 9341, 20 h. In a few lines: as §1
Background: Tetrazolium assays rely on reduction of a dye to a coloured formazan, in cell work by metabolically active cells.

The subject of another assay is Bacillus cereus. Put plainly: Antibacterial activity against Bacillus cereus ATCC 10702 after 20 hrs by MTT assay. To be noted: ATCC 10702, 20 h. In a few lines:
as §1

What is called MIC is the lowest concentration found to suppress growth. For `C=C(C)[C@@H]1CC23C(=O)[C@@](C)(C[C@H]2C1(C)C)C(=O)C(C(=O)C(C)CC)=C3O` (stereo partly drawn) [LALIBINONE C], the MIC is 32 µg/mL (≈ 89.3 µM) in assay [1], 64 µg/mL (≈ 179 µM) against Micrococcus luteus and 16 µg/mL (≈ 44.6 µM) in the assay with Bacillus cereus.
The like results for `C=C(C)[C@H]1CC23C(=O)C(C(=O)C(C)C)=C(O)[C@](C)(C[C@H]2C1(C)C)C3=O` [LALIBINONE B] were, in that order, 128 µg/mL (≈ 372 µM), 64 µg/mL (≈ 186 µM) and 64 µg/mL (≈ 186 µM).
For `C=C(C)[C@H]1CC23C(=O)[C@@](C)(C[C@H]2C1(C)C)C(=O)C(C(=O)C(C)CC)=C3O` (stereo partly drawn) [LALIBINONE D], in that order: 32 µg/mL (≈ 89.3 µM), 64 µg/mL (≈ 179 µM) and 16 µg/mL (≈ 44.6 µM).
The like results for `CC(C)C(=O)C1=C(O)[C@]2(C)C[C@H]3C(C)(C)CCC3(C1=O)C2=O` [LALIBINONE E] were, in that order, greater than 256 µg/mL, greater than 128 µg/mL and greater than 128 µg/mL.
On to `O=C(N[C@H](CO)[C@H](O)c1ccc([N+](=O)[O-])cc1)C(Cl)Cl` [CHLORAMPHENICOL], for which the MIC in assay [1] came to 4 µg/mL (≈ 12.4 µM); with Micrococcus luteus, 1 µg/mL (≈ 3.09 µM); in the assay on Bacillus cereus it was 2 µg/mL (≈ 6.19 µM).
The like results for `C=C(C)[C@@H]1CC23C(=O)C(C(=O)C(C)C)=C(O)[C@](C)(C[C@H]2C1(C)C)C3=O` [LALIBINONE A] were, in that order, 64 µg/mL (≈ 186 µM), 64 µg/mL (≈ 186 µM) and 64 µg/mL (≈ 186 µM).
